Data on seven compounds can be found in ChEMBL document CHEMBL4382253, “Isolation and Characterization of Anaephenes A-C, Alkylphenols from a Filamentous Cyanobacterium ( Hormoscilla sp., Oscillatoriales)” (J Nat Prod, 2018).

One may read the MIC as the least concentration at which growth counts as inhibited. The IC50 is the midpoint of a concentration-inhibition curve. High values mean lower potency, low ones higher potency.

One assay deals with Saccharomyces cerevisiae. The assay is described as follows: Antifungal activity against Saccharomyces cerevisiae BY4741 measured after overnight incubation by spectrometric method. The format is functional. In short, it runs like this:
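Yeast grown overnight in YPD at 30 °C. Cell density set by A660, final 10 × 10^5 cells/mL. 2-fold serial dilution in YPD from 100 μM, DMSO negative control, nystatin positive control starting at 25 μM. Triplicates, overnight incubation.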

In a further assay the test system is Bacillus cereus. The assay can be described thus: Antibacterial activity against Bacillus cereus ATCC 10987 NRS 248 measured after overnight incubation. Type of assay: functional. In short, it runs like this: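 B. cereus grown overnight in LB broth at 30 °C, diluted 10^6-fold in fresh medium. 2-fold serial broth microdilution in 96-well plates starting at 100 μM, DMSO or water as negative control. Triplicates. MIC is the lowest concentration with no visible turbidity.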

For another assay, the system named is Staphylococcus aureus. The assay can be described thus: Antibacterial activity against Staphylococcus aureus ATCC 25923 Seattle 1945 measured after overnight incubation. The format is functional. The method, boiled down:
(§1)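 Strain precultured overnight in LB broth at 37 °C, then diluted 10^6-fold in fresh medium. 2-fold serial broth microdilution in 96-well plates from 100 μM top concentration, DMSO or water negative control. Triplicate wells. MIC taken as the lowest concentration showing no turbidity.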

The subject of another assay is Pseudomonas aeruginosa. The assay can be described thus: Antibacterial activity against Pseudomonas aeruginosa PAO1 ATCC BAA-47 measured after overnight incubation. Type of assay: functional. In short, it runs like this:
as §1

The test system of assay [1] is Mycobacterium tuberculosis. The assay is described as follows: Antibacterial activity against Mycobacterium tuberculosis H37Ra ATCC 25177 measured after 1 week. Type of assay: functional. The settings on record: H37Ra ATCC 25177, 168 h. The method, boiled down: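 M. tuberculosis H37Ra grown two weeks in Middlebrook 7H9, diluted to OD600 0.01; broth microdilution in 96-well plates, compounds given at 2-fold final concentration in first column then serially diluted 2-fold; DMSO or H2O negative control, streptomycin positive control; triplicates; incubated one week at 37 °C.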

In the next assay the test system is HCT-116. The assay can be described thus: Cytotoxicity against human HCT116 cells after 48 hrs by MTT assay. Type of assay: functional, cell-based. The settings on record: HCT-116, 48 h. The method, boiled down: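 Cells kept in DMEM with 10% FBS and 1% antibiotic-antimycotic at 37 °C, 5% CO2. Seeded at 10,000 cells/well, treated after 24 h with a range of concentrations or DMSO. Viability read by MTT after 48 h.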
Background: Tetrazolium assays rely on reduction of a dye to a coloured formazan, in cell work by metabolically active cells.

Values after ≈ are worked out from the molar mass of the structure shown.

Consider NYSTATIN, for which it took 23 µg/mL to inhibit growth against Saccharomyces cerevisiae (MIC).
In the assay with Bacillus cereus, `O=C(O)c1cn(C2CC2)c2cc(N3CCNCC3)c(F)cc2c1=O` [CIPROFLOXACIN] registered an MIC of 0.03 µg/mL (≈ 0.0905 µM).
As for `CCC/C=C/CCCCc1cccc(O)c1`, the MIC in the assay on Bacillus cereus is 11 µg/mL (≈ 50.4 µM); against Staphylococcus aureus, 22 µg/mL (≈ 101 µM); against Pseudomonas aeruginosa it was above 22 µg/mL; in assay [1], above 22 µg/mL; in the assay on Saccharomyces cerevisiae, above 22 µg/mL. In the assay with HCT-116, this compound showed an IC50 of 26 µM.
Consider `C#CCCC/C=C/CCCCc1cccc(O)c1`, for which the MIC against Bacillus cereus is 6.1 µg/mL (≈ 25.2 µM); in the assay on Staphylococcus aureus it was 6.1 µg/mL (≈ 25.2 µM); against Pseudomonas aeruginosa it was above 24 µg/mL; in assay [1], above 24 µg/mL; against Saccharomyces cerevisiae it was above 24 µg/mL. Further, in the assay on HCT-116, the IC50 came to 71 µM.
For the compound `CN[C@@H]1[C@H](O[C@H]2[C@H](O[C@H]3[C@H](O)[C@@H](O)[C@H](N=C(N)N)[C@@H](O)[C@@H]3N=C(N)N)O[C@@H](C)[C@]2(O)C=O)O[C@@H](CO)[C@H](O)[C@H]1O` [STREPTOMYCIN], the MIC in the assay on Pseudomonas aeruginosa was 6.2 µg/mL (≈ 10.7 µM); in assay [1] it was 3.1 µg/mL (≈ 5.33 µM).
As to `CCC/C=C/C=C/CCc1cccc(O)c1`, the MIC against Bacillus cereus is 22 µg/mL (≈ 102 µM); against Staphylococcus aureus, 22 µg/mL (≈ 102 µM); against Pseudomonas aeruginosa, above 22 µg/mL; in assay [1] it was above 22 µg/mL; with Saccharomyces cerevisiae it was above 22 µg/mL. In the assay on HCT-116, this compound displayed an IC50 above 100 µM.
For the compound `O=C(N[C@H](CO)[C@H](O)c1ccc([N+](=O)[O-])cc1)C(Cl)Cl` [CHLORAMPHENICOL], the MIC against Staphylococcus aureus is 4 µg/mL (≈ 12.4 µM).
